Source: PubChem BioAssay
hiPSC survival = enhancers of human iPSC single-cell survival. actives 0.044% (n = 360,000). survival enhancement, % at 20 µM. hiPSC single-cell survival, ATPlite luminescence; 100% = ROCK inhibitor wells, 0% = DMSO; in the data active means survival enhancement above about 18%;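 further: cells exposed to compounds for 16 hours before the ATP read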
TAG inh = reduces triacylglycerol accumulation in H9c2 cells; Nile Red lipid (TAG) fluorescence; cells loaded with 200 µM oleic acid; actives 0.66% (n = 230,000); inhibition, % at 12.5 µM;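 active means pattern-corrected inhibition of lipid staining of at least 50% with the nuclear-stain viability signal not falling by more than 50%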
PG9 Ab binder = PG9 antibody binding by small molecule. TR-FRET gp120-PG9 antibody binding. actives 0.43% (n = 360,000). inhibition, % at 6.7 µM. AID 624416; in the data active means inhibition above about 8.5%
T cruzi repl = T. cruzi replication inhibition. T. cruzi beta-gal in NIH3T3, luminescence, 90 h. inhibition, % (no concentration beside the values). actives 1.4% (n = 300,000);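 active means mean inhibition across valid replicates above about 55%, limit read from the data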;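 further: signal also drops with host cell toxicity which is not excluded here; higher percent means less beta-gal luminescence so fewer parasites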
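Assay system: NIH/3T3 host cells with β-galactosidase reporter T. cruzi; input: 5,000 host fibroblasts per well; compound: single 50 nL compound addition per well in DMSO; timing: ≥90 h infection period, 3 h prior cell attachment; measured by: GalScreen β-gal luminescence, detergent lysis, 60 min; evaluation: percent inhibition of parasite-derived β-gal signal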
NR1D1 modulator = Rev-erb alpha (human) modulation | actives 0.79% (n = 370,000) | activity, % at 10 µM | Rev-erbα–FITC-DNA binding, fluorescence polarization, 90 min | P20393;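 active means activity above about 14%, limit read from the data; passing the limit was not always enough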
Target sequence (P20393 whole entry, looked up): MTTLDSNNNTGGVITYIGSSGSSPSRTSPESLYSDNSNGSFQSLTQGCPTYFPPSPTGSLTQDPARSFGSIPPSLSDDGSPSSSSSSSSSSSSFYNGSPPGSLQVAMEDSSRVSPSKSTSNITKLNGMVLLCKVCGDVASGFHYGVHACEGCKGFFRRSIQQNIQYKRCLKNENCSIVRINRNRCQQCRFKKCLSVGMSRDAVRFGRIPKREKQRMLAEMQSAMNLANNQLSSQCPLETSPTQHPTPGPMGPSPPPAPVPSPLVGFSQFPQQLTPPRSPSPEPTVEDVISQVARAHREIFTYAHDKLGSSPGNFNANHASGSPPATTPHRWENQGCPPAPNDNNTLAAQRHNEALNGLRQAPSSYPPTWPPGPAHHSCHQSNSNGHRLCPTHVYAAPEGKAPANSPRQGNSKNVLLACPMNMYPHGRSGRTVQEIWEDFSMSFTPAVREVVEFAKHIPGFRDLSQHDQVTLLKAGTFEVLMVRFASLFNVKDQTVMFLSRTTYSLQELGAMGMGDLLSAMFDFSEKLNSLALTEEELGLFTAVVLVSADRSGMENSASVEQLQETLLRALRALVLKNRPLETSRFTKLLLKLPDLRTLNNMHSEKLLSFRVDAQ
beta cell repl = inducers of beta-cell replication in MIN6 cells; proliferation, % at 10 µM; AID 2380; actives 0.29% (n = 330,000); MIN6 cells proliferation, ATPlite luminescence, 48 h; cells starved in 0.2% serum; 100% = growth in 10% serum;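 active means compounds whose signal lies at least 3.5 SD above the mean of all wells on their plate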
PG9 bind confirm = confirmation of small molecules binding HIV-1 gp120 antibody PG9. shares compounds with PG9 Ab binder. TR-FRET PG9 antibody binding, biochemical. inhibition, % at 6.7 µM. actives 90% (n = 1,500). AID 651571; in the data active means inhibition above about 9%
PGV04 counter = PGV04 control antibody binding, counter-screen; inhibition, % at 6.7 µM; actives 95% (n = 1,500); shares compounds with PG9 Ab binder; TR-FRET PGV04 antibody-gp120 binding, biochemical; AID 651604; in the data active means inhibition above about 9.5%
Large screens that a line does not name were inactive (follow-up assays come after a bar, where shown). The list is not random: actives were taken first. Their share in the collection is about 2.9%.

COc1cc(OC)cc(C(=O)Nc2sc3c(c2C(N)=O)CCC3)c1	PG9 Ab binder 50 (no result: TAG inh) | PG9 bind confirm 18 | PGV04 counter 31
Clc1ccc(SCCOCCN2CCCCC2)cc1	T cruzi repl inconclusive (no result: TAG inh)
CSc1nc(-c2ccccc2)c(C#N)c(=O)[nH]1	PG9 Ab binder 14.8 | PG9 bind confirm 22.5 | PGV04 counter 34.7
N#Cc1c(-c2cccs2)nc(SCc2ccc(Cl)cc2)[nH]c1=O	PG9 Ab binder 46.9 (no result: TAG inh) | PG9 bind confirm 50.0 | PGV04 counter 61.2
CCOc1ccc(/C(O)=C2/C(=O)C(=O)N(c3ccccn3)C2c2ccc(F)cc2)c(C)c1 (stereo unspecified)	PG9 Ab binder 10.4 (no result: TAG inh) | PG9 bind confirm 17.8 | PGV04 counter 24.4
CC(=O)c1c(C)[nH]c(C(=O)Nc2ccc(C)cc2Br)c1C	PG9 Ab binder 10 (no result: TAG inh) | PG9 bind confirm inactive | PGV04 counter 11
O=C1CS/C(=N/N=C/c2ccccc2OS(=O)(=O)c2ccccc2)N1	none (no result: TAG inh)
O=C(CSc1nnc(-c2c[nH]c3ccccc23)o1)c1ccc(-c2ccccc2)cc1	PG9 Ab binder 17.8 (no result: TAG inh) | PG9 bind confirm 21.7 | PGV04 counter 43.4
CC1CCN(CCOCCSc2ccc(Cl)cc2)CC1	none (no result: TAG inh)
CC1(C)CC(=O)c2cnc(NC(=O)CCc3ccccc3)nc2C1	none
CC(C)N1CCc2c(sc(NC(=O)c3ccc([N+](=O)[O-])o3)c2C(N)=O)C1	none
NS(=O)(=O)c1c(Sc2ccccc2C(=O)O)ccc2ccccc12	PG9 Ab binder 15 | PG9 bind confirm 15 | PGV04 counter 20
Cc1cc(C(=O)N/N=C/c2cc(Br)cc(Br)c2OC(=O)c2ccccc2)n[nH]1	none (no result: hiPSC survival, TAG inh, PG9 Ab binder, NR1D1 modulator)
COC(=O)CNC(=O)CNC(=O)c1nn(-c2ccc(OC)c(OC)c2)c(=O)c2ccccc12	none (no result: TAG inh)
COc1ccc(Cc2nnc3sc(SCC(=O)Nc4ccccc4)nn3c2=O)cc1OC	none
CCc1c(C(=O)Nc2cc(C)ccc2OC)[nH]c(C)c1C(C)=O	PG9 Ab binder 20 | PG9 bind confirm 19 | PGV04 counter 24
Cc1cc2ccccc2n1CCNC(=O)c1ccc(S(=O)(=O)N2CCCCC2)cc1	none
CCCc1nc2ccccc2c(=O)n1CC(=O)c1ccc(OC)cc1	PG9 Ab binder 10.0 (no result: TAG inh) | PG9 bind confirm 11 | PGV04 counter 15
Cc1ccc(Cl)c(NC(=O)COC(=O)c2ccccc2C(=O)c2ccc(Cl)c([N+](=O)[O-])c2)c1Cl	none (no result: TAG inh, beta cell repl)
CCOc1ccccc1N(CC(=O)NC1CCCCC1)S(=O)(=O)c1ccccc1	none (no result: TAG inh)
CSc1nc(N)nc(SCC(=O)c2ccc(C)cc2)c1C#N	PG9 Ab binder 23.3 (no result: TAG inh) | PG9 bind confirm 26.8 | PGV04 counter 35.2
O=C(CN1C(=O)S/C(=C\c2ccc(C(=O)O)cc2)C1=O)Nc1ccccc1	none (no result: TAG inh)
COc1ccc(-c2cc3nc(NCc4ccc(C)cc4C)n(C)c(=O)c3s2)cc1OC	PG9 Ab binder 13 (no result: T cruzi repl, beta cell repl) | PG9 bind confirm 13 | PGV04 counter 20
COCCCn1c2nc3ccccc3nc2c2c(=O)n(CC3CCCO3)cnc21 (stereo unspecified)	none
CCOC(=O)c1sc2nccc(N(C)C)c2c1N=CNOCc1c(F)cccc1Cl	PG9 Ab binder 10.4, T cruzi repl 69.9 | PG9 bind confirm 17.7 | PGV04 counter 24.7
COc1cccc(-n2c(=O)[nH]cc(C(=O)Nc3ccc4c(c3)OCCO4)c2=O)c1	PG9 Ab binder 28.9 | PG9 bind confirm inactive | PGV04 counter inactive
CCCCNC(=O)n1c(=O)oc2ccc(Cl)cc21	none
COc1cc2nc(Nc3ccc(F)cc3)nc(N)c2cc1OC	none (no result: TAG inh)
CCN(CC)CCCN1C(=O)C(O)=C(C(=O)c2cc3ccccc3o2)C1c1ccccn1 (stereo unspecified)	PG9 Ab binder 25 (no result: T cruzi repl) | PG9 bind confirm 55 | PGV04 counter 72
O=C(Nc1nc2c(Br)cc(Br)cc2c(=O)s1)c1ccco1	PG9 Ab binder 30.0 | PG9 bind confirm 57.5 | PGV04 counter 63.2
Cc1nnc(NC(=O)c2ccc(-c3ccc(Cl)cc3)o2)s1	PG9 Ab binder 11.1 | PG9 bind confirm 12.7 | PGV04 counter 27.1
CCCCn1nnc(NC(=O)c2ccc(-c3ccccc3[N+](=O)[O-])o2)n1	none
CCOc1cc2[nH]c(=S)n(CCCC(=O)NCc3ccco3)c(=O)c2cc1OCC	none (no result: TAG inh, PG9 Ab binder)
COc1ccccc1N(CC(=O)NC1CCCCC1)S(=O)(=O)c1cccs1	none
CC(C)(C)NS(=O)(=O)c1ccc2nc(NC(=O)c3ccc(N4C(=O)CCC4=O)cc3)sc2c1	PG9 Ab binder 47.6 | PG9 bind confirm 46.2 | PGV04 counter 64.4
O=C(NCCc1ccccc1)c1ccc2c(c1)S(=O)(=O)c1ccccc1C2=O	none
C=CCN1C=C2C(=O)C(C)(OC(=O)c3ccc(OC)cc3)C(=O)C(c3ccco3)=C2C=C1CCCC (stereo unspecified)	PG9 Ab binder 9.7 | PG9 bind confirm 15.8 | PGV04 counter 19.7
COc1cccc2cc(C(=O)C3=C(O)C(=O)N(CCN(C)C)C3c3ccc(F)cc3)oc12 (stereo unspecified)	PG9 Ab binder 21 (no result: TAG inh) | PG9 bind confirm 31 | PGV04 counter 41
C#CCOCCOCCOCCNc1nc(N2CCN(C(=O)Cn3cc(CCCCN)nn3)CC2)nc(N2CCN(C(=O)[C@H]([C@@H](C)CC)n3cc(CCCCN)nn3)CC2)n1	none (no result: T cruzi repl)
CN1CCN(C2CN(Cc3cn(Cc4ccc(C(F)(F)F)cc4)nn3)S(=O)(=O)C2)CC1 (stereo unspecified)	none (no result: TAG inh, T cruzi repl, beta cell repl)
COC(=O)c1ccc2nc(NC(=O)C(C)(C)C)sc2c1	none
Cn1c(N)c(C(=O)CSc2nn(-c3ccccc3)c(=S)s2)c(=O)n(C)c1=O	none (no result: T cruzi repl)
CC(C)c1csc(CN2CCCC(CCC(=O)NCc3ccccc3F)C2)n1 (stereo unspecified)	none (no result: TAG inh)
COc1ccc(C2CCCN2C(=O)Nc2ccccc2)cc1OC (stereo unspecified)	PG9 Ab binder 12.9 | PG9 bind confirm inactive | PGV04 counter inactive
COc1cccc(NC(=O)CSc2nc3scc(C)c3c(=O)[nH]2)c1	PG9 Ab binder 26 (no result: TAG inh) | PG9 bind confirm 29 | PGV04 counter 43
Cc1cc2cccc(C)c2nc1SCC(=O)NCC1CCCO1 (stereo unspecified)	none
CCc1ccc(-c2nc3ccc(Br)cc3c(C(=O)O)c2C)s1	PG9 Ab binder 27 (no result: TAG inh) | PG9 bind confirm 33 | PGV04 counter 59
Cc1cc(C)c(C)c(OCCCCN(C)Cc2ccccc2)c1	none (no result: TAG inh)
C=C(C(=O)c1ccccc1)C(c1ccccc1)C(C)C(=O)c1ccccc1 (stereo unspecified)	none
COc1ccc(C(CC(=O)c2ccccc2)CC(=O)c2ccccc2)cc1	none
